Hits are enriched below; roughly 2.6% of the tested compounds scored in any of these assays.
CHT block – inhibits the human high affinity choline transporter. B-score at 10 µM. CHT-expressing cells, membrane potential dye, choline response; stronger effect = lower value. Q9GZV3. 310,000 compounds, 0.86% hits;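 active = B-score over 3 SD under the library average, and starting fluorescence ratio not unusually high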;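 also: choline stimulus applied at its EC90 after an EC20 pre-addition; B-score computed on integrated fluorescence ratio after choline addition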
Target sequence (Q9GZV3 whole entry, looked up): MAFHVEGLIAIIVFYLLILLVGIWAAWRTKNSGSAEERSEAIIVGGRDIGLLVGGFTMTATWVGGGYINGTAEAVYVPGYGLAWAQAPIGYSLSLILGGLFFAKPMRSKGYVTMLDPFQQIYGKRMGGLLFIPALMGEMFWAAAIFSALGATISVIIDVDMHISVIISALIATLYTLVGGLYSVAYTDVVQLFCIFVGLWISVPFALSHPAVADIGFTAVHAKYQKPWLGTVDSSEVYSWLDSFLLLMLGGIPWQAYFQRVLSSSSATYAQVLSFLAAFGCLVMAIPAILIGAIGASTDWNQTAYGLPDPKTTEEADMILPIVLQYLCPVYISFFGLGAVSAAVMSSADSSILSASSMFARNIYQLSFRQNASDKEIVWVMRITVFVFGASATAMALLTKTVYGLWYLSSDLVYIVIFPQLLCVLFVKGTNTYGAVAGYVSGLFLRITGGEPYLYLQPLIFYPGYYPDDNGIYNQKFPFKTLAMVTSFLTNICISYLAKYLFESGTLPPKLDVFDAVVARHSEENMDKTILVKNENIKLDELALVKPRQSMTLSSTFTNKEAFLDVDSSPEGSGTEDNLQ
CHT PAM – human CHT allosteric activation; CHT-expressing cells, membrane potential dye, choline EC20; stronger effect = higher value; LV-AA mutant CHT in HEK293 cells; 310,000 compounds, 0.49% hits; B-score at 10 µM; AID 488977;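 active = initial fluorescence not abnormally high and integrated response B-score, plate-corrected, over 3 SD above library mean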
PolyA inhibitor – yeast polyadenylation inhibition; S. cerevisiae SKY197-pL101 polyadenylation reporter, beta-gal luminescence; efflux-impaired pdr1/pdr3 knockout yeast; score 100 = 6 SD above DMSO; activity score, % at 12 µM; 300,000 compounds, 0.02% hits; AID 1875;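 active = lowest replicate activity score at least 50, where 100 means six control SD above control mean; inconclusive = lowest score under 50 but half or more replicates reach 50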;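 also: yeast exposed to compound for 9 h at 30 °C; higher score means more reporter readthrough which indicates perturbed polyadenylation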
T cruzi repl – blocks replication of Trypanosoma cruzi; T. cruzi beta-gal in NIH3T3, luminescence, 90 h; inhibition, % (concentration not given with the values); 300,000 compounds, 1.4% hits; AID 1885;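 active = mean inhibition across valid replicates above about 55%, limit read from the data; inconclusive = mean below that limit but half or more replicates reach it; inactive = mean below it, under half of replicates reach it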;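 also: signal also drops with host cell toxicity which is not excluded here; higher percent means less beta-gal luminescence so fewer parasites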
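System – NIH/3T3 host cells with β-galactosidase reporter T. cruzi · Doses – single 50 nL compound addition per well in DMSO · Reagent – 5000 T. cruzi trypomastigotes/well · Medium – Low-serum DMEM with 2% FBS · Timing – ≥90 h infection period, 3 h prior cell attachment · Evaluation – parasite load inhibition, % · Technique – GalScreen luminescence, 60 min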
Each line names hits and unclear results; the compound was inactive in the other large screens.

Cc1[nH]c(C)c(S(=O)(=O)NCCc2ccc(S(N)(=O)=O)cc2)c1C(=O)N1CCCC1	none
COc1ccc(C2CC(=O)C(C=NCCO)=C(O)C2)cc1 (stereo not given)	none
Cc1cc(C(=O)N/N=C/c2ccc([N+](=O)[O-])s2)c2ccccc2n1	T cruzi repl 61
O=C(Cc1cccc(C(F)(F)F)c1)Nc1ccccc1	none
COc1ccc2no[n+]([O-])c2c1	PolyA inhibitor 73
CCN(CC)c1ccc(/C=N/NC(=O)c2cccc(S(=O)(=O)N3CCOCC3)c2)c(O)c1	T cruzi repl 65
O=C(Cn1cnc2cc([N+](=O)[O-])ccc2c1=O)NCCc1ccc(Cl)cc1	T cruzi repl 64
COc1cc(NC(=O)c2ccco2)c(OC)cc1NC(=O)Nc1cccc(Cl)c1	T cruzi repl 57
CCCn1c(NC(=O)c2ccc(Cl)c(S(=O)(=O)N3CCCC3)c2)nc2ccccc21	T cruzi repl 66
NNc1nc(-c2ccccc2)cs1	T cruzi repl 63
Cc1ccc2nc(N(CCCN(C)C)C(=O)c3ccc(S(=O)(=O)N(C)C)cc3)sc2c1	none
CC(C)[C@@H](N)C(=O)N/N=C/c1ccc2ncccc2c1	none
O=C1c2cccc3cccc(c23)C(=O)N1CCN1CCN(CC(O)COc2ccc3ccccc3c2)CC1 (stereo not given)	none
COc1ccc(N2CCN(CCNC(=O)Nc3ccc(C)cc3Cl)CC2)cc1	none
CC(/C=C1\SC(=S)N(NS(=O)(=O)c2ccc(C)cc2)C1=O)=C\c1ccccc1	none
COCCn1c(-c2ccccc2)csc1=Nc1cccnc1	none
O=C1S/C(=C\c2ccccc2)C(=O)N1CC(O)Cn1c2ccccc2c2ccccc21 (stereo not given)	T cruzi repl 58
Cc1cccc(NC(=O)CN(C2=NC3CS(=O)(=O)CC3S2)c2ccccc2F)c1 (stereo not given)	none
c1ccc(Cn2c3ccccc3c3nnc(SCCN4CCCCC4)nc32)cc1	T cruzi repl 69
Cc1ccc(CNC(=O)CCC2CCCN(Cc3c(C)nn(C(C)C)c3C)C2)o1 (stereo not given)	T cruzi repl 67
Cc1ccc(C23CC4CC(CC(NC(=O)NCCN(C)C)(C4)C2)C3)cc1	T cruzi repl 59
CCc1nn(CC(=O)NC(C)CCc2ccccc2)c(=O)c2cc3occc3n12 (stereo not given)	none
O=C(CCl)N=c1sccn1Cc1ccc(Cl)cc1Cl	T cruzi repl 99
CSc1ccc(NC(=O)Nc2cccn(Cc3ccccc3F)c2=O)cc1	T cruzi repl 59
OCCC1CN(Cc2ccc3nonc3c2)CCN1Cc1ccsc1 (stereo not given)	T cruzi repl 70
CCOc1ccccc1C(=O)N1CCN(c2cccc(Cl)c2)CC1	CHT PAM 12
O=[N+]([O-])c1ccc(-n2cnc3ccccc32)c([N+](=O)[O-])c1	T cruzi repl 71
O=C(Nc1ccc(Cl)c(Cl)c1)NC1CCS(=O)(=O)C1 (stereo not given)	none
O=C(Nc1ccc(F)c(Cl)c1)c1ccccc1	none (no result: PolyA inhibitor, T cruzi repl)
Cc1nnsc1C(=O)NC1CCCc2c1cnn2-c1ccc(C(C)(C)C)cc1 (stereo not given)	T cruzi repl 56
Cc1ccc(NC(=S)/N=C(\N)Nc2nc(C)c3cc(C)c(C)cc3n2)cc1C	T cruzi repl 61
COc1cccc(CN2CCN(Cc3cccc4c3OCO4)CC2CCO)c1 (stereo not given)	none
Cc1ccc(NC2CCCN(C(=O)CCc3ccncc3)C2)cc1C (stereo not given)	T cruzi repl 63
CS(=O)(=O)c1sc(C#N)c2c1C(=O)CC(c1ccccc1)C2 (stereo not given)	CHT block -7.1
Cc1c(C(=O)Nc2ccc(-c3nnc4n3CCCCC4)cc2)oc2ccc(Br)cc12	T cruzi repl 61
CCOC(=O)C(CC(=O)O)=C(c1ccccc1)c1ccccc1	none
CC1(C)OC2C(O1)[C@@H](CO)O[C@H]2n1cnc2c(N)ncnc21 (stereo not given in full)	PolyA inhibitor inconclusive
O=S(=O)(C/C(=C/CO)S(=O)(=O)c1ccccc1)c1ccccc1	T cruzi repl 62
Cc1cccc(C(=O)N[C@H](C(=O)Nc2nnc(C3CC3)s2)C(C)C)c1	none
CCOc1ccc(C2C(C(=O)c3cccs3)=C(O)C(=O)N2CCN2CCOCC2)cc1 (stereo not given)	none
O=C(N=c1ccn(-c2nc3ccccc3nc2NS(=O)(=O)c2ccccc2)cc1)c1cccs1	none
CC(C)CCN1CCN(C2CCN(c3ccc4c(c3)OCO4)CC2)CC1CCO (stereo not given)	T cruzi repl 66
OCCC1CN(Cc2ccc(C(F)(F)F)cc2)CCN1Cc1ccccc1 (stereo not given)	none
COc1ccc(OC)c(-c2nc(CN3CCCCC3c3cccnc3)c(C)o2)c1 (stereo not given)	T cruzi repl 59
COc1ccc(OC)c2sc(N(CCCN(C)C)C(=O)CCS(=O)(=O)c3ccccc3)nc12	T cruzi repl 59
CC(C)=CCc1cc(-c2oc3cc(O)cc(O)c3c(=O)c2O)ccc1O	none
Cc1ccc(/C=N\NC(=O)c2ccc(Cn3cc(Br)c([N+](=O)[O-])n3)o2)o1	T cruzi repl 74
COc1ccc(CCNC(=O)CN(c2ccccc2OC)S(=O)(=O)c2ccc(C)cc2)cc1	T cruzi repl 60
C=CCNc1ncnc2c1cnn2-c1ccc(C)cc1C	none
CC1(C)c2[nH]c3ccccc3c2C[C@H]2C(=O)N(Cc3ccccc3)C(=O)N21	none
O=C(OCC(=O)N1CCc2ccccc21)c1nc(Cl)ccc1Cl	none
CCc1cc(=O)[nH]c(SCC(=O)Nc2ccc3c(c2)OCCO3)n1	none
Cc1ccc(-n2nnnc2CNC(=O)c2ccc([N+](=O)[O-])o2)cc1C	T cruzi repl 57
Nc1c(-c2ccccc2)c(CSc2nc3ccccc3[nH]2)nn1-c1cccc(Cl)c1	T cruzi repl 66
CC(C)CN(C(=O)COC(=O)c1ccc([N+](=O)[O-])s1)c1c(N)n(Cc2ccccc2)c(=O)[nH]c1=O	T cruzi repl 63
Cn1c(SCC(=O)N/N=C/c2cc([N+](=O)[O-])ccc2O)nnc1-c1ccccc1	none
O=C(c1ccc2c(c1)OCO2)C1CCCN(Cc2cccn2-c2cccnc2)C1 (stereo not given)	T cruzi repl 58
Nc1ncc2c(n1)-c1ccoc1CC2	none
CC(C)NC(=S)N=Nc1c(O)[nH]c2ccc(C(C)C)cc12	T cruzi repl 59
COc1ccc(CCNCc2cc(C)n(-c3ccc(OC)cc3)c2C)cc1	T cruzi repl 65
CCC(C)NS(=O)(=O)c1cc2c3c(c1)CCN3C(=O)CC2 (stereo not given)	none
Cc1cc(C)c2c3c(sc2n1)C1(CCSCC1)C(C#N)=C(N)O3	T cruzi repl 64
OC1CCN(Cc2cccc(Oc3ccccc3)c2)CC1	T cruzi repl 68
Nc1ccc(C(=O)N/N=C\c2cc(N=Nc3cccc4ccccc34)ccc2O)cc1	T cruzi repl 59
Cc1ccc(S(=O)(=O)N2CCN(C(=O)COC(=O)/C=C/c3ccccc3[N+](=O)[O-])CC2)c(C)c1	none
CCCCn1c(N)c(N(CC(C)C)C(=O)CSCc2cccc(C)c2)c(=O)[nH]c1=O	none
COc1ccc(CN2CCN(Cc3ccc(C)cc3)CC2)c(OC)c1	T cruzi repl 57
Cc1ccc(SCCN2CCN(C)CCC2=O)cc1	none (no result: CHT block, CHT PAM)

Screening results (PubChem)
